Test results: ChEMBL document CHEMBL3124867, “Hepatitis C replication inhibitors that target the viral NS4B protein” (J Med Chem, 2014)
Values after ≈ are worked out from the molar mass of the structure shown.

Legend:
[1] = Volume of distribution at steady state in beagle dog at 1 mg/kg, iv by LC/MS/MS analysis; format: ADME, organism-based, Canis lupus familiaris; parameters: dose 1 mg/kg, route intravenous; conditions: in vivo, read-out: Vdss
Procedure, shortened: (§1)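 Intravenous dose of 1 mg/kg in DMSO/20% HP-β-CD (10:90) (n = 4). Clearance, Vdss and t1/2 were derived from the plasma concentration–time profiles.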

Cytochrome P450 2D6 = Cytochrome P450 2D6 (Homo sapiens, UniProt P10635); experiment: Inhibition of CYP2D6 in human liver microsomes after 10 mins by LC/MS/MS analysis; format: ADME
Cytochrome P450 2D6, sequence (P10635 whole entry): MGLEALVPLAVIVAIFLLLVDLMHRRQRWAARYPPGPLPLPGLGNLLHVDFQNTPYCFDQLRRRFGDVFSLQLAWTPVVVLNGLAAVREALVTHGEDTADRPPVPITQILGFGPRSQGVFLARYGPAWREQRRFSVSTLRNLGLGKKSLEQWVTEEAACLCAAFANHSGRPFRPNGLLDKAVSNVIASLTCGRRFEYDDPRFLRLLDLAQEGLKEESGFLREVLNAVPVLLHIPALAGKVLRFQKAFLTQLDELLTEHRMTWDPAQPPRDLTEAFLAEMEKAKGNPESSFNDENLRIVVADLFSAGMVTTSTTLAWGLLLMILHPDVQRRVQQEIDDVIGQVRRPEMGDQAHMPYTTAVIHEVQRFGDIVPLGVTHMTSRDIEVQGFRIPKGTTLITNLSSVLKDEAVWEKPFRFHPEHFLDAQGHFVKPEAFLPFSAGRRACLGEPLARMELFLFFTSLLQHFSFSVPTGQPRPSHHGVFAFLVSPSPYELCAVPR
Procedure, shortened: (§2)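 Cytochrome P450 isozymes 3A4, 1A2, 2C9, 2C19 and 2D6 were tested for inhibition up to 20 μM, with IC50 reported.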

[2] = Clearance in cynomolgus monkey at 1 mg/kg, iv by LC/MS/MS analysis; format: ADME, organism-based, Macaca fascicularis; parameters: dose 1 mg/kg, route intravenous; conditions: in vivo; procedure, shortened: as §1
Cytochrome P450 3A4 = Cytochrome P450 3A4 (Homo sapiens, UniProt P08684); experiment: Inhibition of CYP3A4 in human liver microsomes after 7 mins by LC/MS/MS analysis; format: ADME; procedure, shortened: as §2
Cytochrome P450 3A4, sequence (P08684 whole entry): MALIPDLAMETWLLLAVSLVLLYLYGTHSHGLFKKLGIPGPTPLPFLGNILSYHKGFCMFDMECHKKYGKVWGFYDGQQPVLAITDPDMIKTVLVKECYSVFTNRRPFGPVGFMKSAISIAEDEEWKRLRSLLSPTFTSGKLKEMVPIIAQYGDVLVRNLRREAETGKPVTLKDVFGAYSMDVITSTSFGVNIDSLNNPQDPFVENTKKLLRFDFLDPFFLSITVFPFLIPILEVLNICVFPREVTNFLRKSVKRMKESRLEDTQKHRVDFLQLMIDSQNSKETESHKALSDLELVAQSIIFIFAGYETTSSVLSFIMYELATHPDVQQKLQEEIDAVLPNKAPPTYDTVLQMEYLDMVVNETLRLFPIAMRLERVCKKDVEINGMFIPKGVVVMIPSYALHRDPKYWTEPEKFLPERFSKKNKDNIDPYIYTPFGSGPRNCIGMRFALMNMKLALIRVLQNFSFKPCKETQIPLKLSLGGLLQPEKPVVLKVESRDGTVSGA

Hepatitis C virus [3] = experiment: Antiviral activity against Hepatitis C virus genotype 1a infected in human HuH7 cells after 48 hrs by luciferase reporter gene assay; format: functional, organism-based, Hepacivirus hominis; conditions: subtype 1a, Huh-7, 48 h
[4] = Half life in beagle dog at 1 mg/kg, iv by LC/MS/MS analysis; format: ADME, organism-based, Canis lupus familiaris; parameters: dose 1 mg/kg, route intravenous; conditions: in vivo; procedure, shortened: as §1
[5] = Plasma protein binding in human at 5 uM after 4 hrs by rapid equilibrium dialysis method; format: ADME, cell-free; conditions: read-out: PPB (converted)
Liver microsome [6] = experiment: Drug metabolism in rat liver microsomes assessed as generation of reactive metabolites at 10 uM after 30 mins by glutathione-trapping assay; format: ADME; conditions: 0.5 h
Procedure, shortened: (§3)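 Rat and human liver microsomes were incubated with compound, and a glutathione-trapping assay was used to detect reactive metabolites.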

Cytochrome P450 2C19 = Cytochrome P450 2C19 (Homo sapiens, UniProt P33261); experiment: Inhibition of CYP2C19 in human liver microsomes after 10 mins by LC/MS/MS analysis; format: ADME; procedure, shortened: as §2
Cytochrome P450 2C19, sequence (P33261 whole entry): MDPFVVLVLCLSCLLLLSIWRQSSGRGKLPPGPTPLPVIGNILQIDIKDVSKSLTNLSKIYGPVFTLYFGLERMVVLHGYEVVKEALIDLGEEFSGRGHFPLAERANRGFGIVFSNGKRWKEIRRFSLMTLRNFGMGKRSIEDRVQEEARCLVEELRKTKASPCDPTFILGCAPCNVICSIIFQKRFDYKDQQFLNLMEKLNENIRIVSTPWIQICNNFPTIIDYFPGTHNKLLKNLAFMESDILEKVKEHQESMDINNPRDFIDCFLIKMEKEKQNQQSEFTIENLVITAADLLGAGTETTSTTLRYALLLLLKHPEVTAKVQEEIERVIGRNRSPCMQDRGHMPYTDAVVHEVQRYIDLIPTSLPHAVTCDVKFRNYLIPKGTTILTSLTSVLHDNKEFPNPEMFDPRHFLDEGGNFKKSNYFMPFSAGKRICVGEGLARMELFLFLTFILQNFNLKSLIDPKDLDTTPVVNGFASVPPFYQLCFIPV

[7] = Oral bioavailability in beagle dog at 5 mg/kg by LC/MS/MS analysis; format: ADME, organism-based, Canis lupus familiaris; conditions: in vivo
Procedure, shortened: (§4)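 Oral dose of 5 mg/kg in DMSO/20% HP-β-CD (10:90), with a matching iv group for bioavailability. Plasma concentration–time profiles gave AUC0−∞ and F.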

Hepatitis C virus [8] = experiment: Antiviral activity against Hepatitis C virus genotype 1b expressing NS4B H94N mutant infected in human HuH7 cells after 48 hrs by luciferase reporter gene assay; format: functional, organism-based, Hepacivirus hominis; conditions: Huh-7, 48 h
[9] = Plasma protein binding in CD rat at 5 uM after 4 hrs by rapid equilibrium dialysis method; format: ADME, cell-free; conditions: read-out: PPB (converted)
[10] = AUC (0 to infinity) in cynomolgus monkey at 5 mg/kg, po by LC/MS/MS analysis; format: ADME, organism-based, Macaca fascicularis; parameters: time infinity, dose 5 mg/kg, route oral; conditions: plasma; procedure, shortened: as §4
[11] = AUC (0 to infinity) in CD rat at 5 mg/kg, po by LC/MS/MS analysis; format: ADME, organism-based; parameters: time infinity, dose 5 mg/kg, route oral; conditions: plasma; procedure, shortened: as §4
[12] = Clearance in CD-1 mouse at 1 mg/kg, iv by LC/MS/MS analysis; format: ADME, organism-based; parameters: dose 1 mg/kg, route intravenous; conditions: in vivo; procedure, shortened: as §1
[13] = Plasma protein binding in CD-1 mouse at 5 uM after 4 hrs by rapid equilibrium dialysis method; format: ADME, cell-free; conditions: read-out: PPB (converted)
Hepatitis C virus [14] = experiment: Antiviral activity against Hepatitis C virus genotype 1b expressing NS4B V105M mutant infected in human HuH7 cells after 48 hrs by luciferase reporter gene assay; format: functional, organism-based, Hepacivirus hominis; conditions: Huh-7, 48 h
Liver microsome [15] = experiment: Drug metabolism in human liver microsomes assessed as generation of reactive metabolites at 10 uM after 30 mins by glutathione-trapping assay; format: ADME; conditions: 0.5 h; procedure, shortened: as §3
[16] = Clearance in CD rat at 1 mg/kg, iv by LC/MS/MS analysis; format: ADME, organism-based; parameters: dose 1 mg/kg, route intravenous; conditions: in vivo; procedure, shortened: as §1
[17] = Half life in cynomolgus monkey at 1 mg/kg, iv by LC/MS/MS analysis; format: ADME, organism-based, Macaca fascicularis; parameters: dose 1 mg/kg, route intravenous; conditions: in vivo; procedure, shortened: as §1
[18] = Displacement of [3H]-3-(1-(3-chloro-6-isopropyl-8-(trifluoromethyl)imidazo[1,2-a]pyridine-2-carbonyl)piperidin-4-yl)oxazolidin-2-one from HCV genotype 1b C-terminal His-tagged NS4B (1 to 261 aa) expressed in baculovirus infected SF9 cells after overnight incubation; parameters: species or system Hepatitis C virus subtype 1b
[19] = Lipophilicity, log D of the compound by chromatographic analysis; format: physicochemical
Procedure, shortened: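 Lipophilicity was measured chromatographically and reported as ChromLogD; ≥6 replicates.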

[20] = AUC (0 to infinity) in beagle dog at 5 mg/kg, po by LC/MS/MS analysis; format: ADME, organism-based, Canis lupus familiaris; parameters: time infinity, dose 5 mg/kg, route oral; conditions: plasma; procedure, shortened: as §4
[21] = Oral bioavailability in CD-1 mouse at 5 mg/kg by LC/MS/MS analysis; format: ADME, organism-based; conditions: in vivo; procedure, shortened: as §4
[22] = Volume of distribution at steady state in CD-1 mouse at 1 mg/kg, iv by LC/MS/MS analysis; format: ADME, organism-based; parameters: dose 1 mg/kg, route intravenous; conditions: in vivo, read-out: Vdss; procedure, shortened: as §1
[23] = Half life in CD rat at 1 mg/kg, iv by LC/MS/MS analysis; format: ADME, organism-based; parameters: dose 1 mg/kg, route intravenous; conditions: in vivo; procedure, shortened: as §1
[24] = Volume of distribution at steady state in cynomolgus monkey at 1 mg/kg, iv by LC/MS/MS analysis; format: ADME, organism-based, Macaca fascicularis; parameters: dose 1 mg/kg, route intravenous; conditions: in vivo, read-out: Vdss; procedure, shortened: as §1
[25] = Plasma protein binding in beagle dog at 5 uM after 4 hrs by rapid equilibrium dialysis method; format: ADME, cell-free, Canis lupus familiaris; conditions: read-out: PPB (converted)
[26] = Plasma protein binding in cynomolgus monkey at 5 uM after 4 hrs by rapid equilibrium dialysis method; format: ADME, cell-free, Macaca fascicularis; conditions: read-out: PPB (converted)
Hepatitis C virus [27] = experiment: Antiviral activity against Hepatitis C virus genotype 1b infected in human HuH7 cells after 48 hrs by luciferase reporter gene assay; format: functional, organism-based, Hepacivirus hominis; conditions: Huh-7, 48 h
[28] = Volume of distribution at steady state in CD rat at 1 mg/kg, iv by LC/MS/MS analysis; format: ADME, organism-based; parameters: dose 1 mg/kg, route intravenous; conditions: in vivo, read-out: Vdss; procedure, shortened: as §1
[29] = Oral bioavailability in cynomolgus monkey at 5 mg/kg by LC/MS/MS analysis; format: ADME, organism-based, Macaca fascicularis; conditions: in vivo; procedure, shortened: as §4
[30] = Half life in CD-1 mouse at 1 mg/kg, iv by LC/MS/MS analysis; format: ADME, organism-based; parameters: dose 1 mg/kg, route intravenous; conditions: in vivo; procedure, shortened: as §1
[31] = Clearance in beagle dog at 1 mg/kg, iv by LC/MS/MS analysis; format: ADME, organism-based, Canis lupus familiaris; parameters: dose 1 mg/kg, route intravenous; conditions: in vivo; procedure, shortened: as §1
[32] = Aqueous solubility in fasted state simulated intestinal fluid at pH 6.5 by LC/UV analysis; format: physicochemical
Cytochrome P450 1A2 = target: T1, Cytochrome P450 1A2 (Homo sapiens, UniProt P05177); experiment: Inhibition of CYP1A2 in human liver microsomes after 10 mins by LC/MS/MS analysis; format: ADME; procedure, shortened: as §2
T1 sequence (P05177 whole entry): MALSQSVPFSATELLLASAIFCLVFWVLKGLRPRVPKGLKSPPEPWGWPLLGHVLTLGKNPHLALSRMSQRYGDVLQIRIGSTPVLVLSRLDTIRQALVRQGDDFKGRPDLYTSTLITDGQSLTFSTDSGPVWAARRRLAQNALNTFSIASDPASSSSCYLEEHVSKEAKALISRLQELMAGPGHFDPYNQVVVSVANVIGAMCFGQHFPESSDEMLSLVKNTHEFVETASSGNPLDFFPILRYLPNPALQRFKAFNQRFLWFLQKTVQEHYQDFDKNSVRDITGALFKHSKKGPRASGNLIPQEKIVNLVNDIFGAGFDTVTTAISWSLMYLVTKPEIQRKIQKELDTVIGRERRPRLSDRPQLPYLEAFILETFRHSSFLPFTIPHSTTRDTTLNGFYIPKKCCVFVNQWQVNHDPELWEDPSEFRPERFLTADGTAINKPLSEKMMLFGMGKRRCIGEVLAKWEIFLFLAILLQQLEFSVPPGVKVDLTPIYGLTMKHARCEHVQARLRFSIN

Cytochrome P450 2C9 = Cytochrome P450 2C9 (Homo sapiens, UniProt P11712); experiment: Inhibition of CYP2C9 in human liver microsomes after 10 mins by LC/MS/MS analysis; format: ADME; procedure, shortened: as §2
Cytochrome P450 2C9, sequence (P11712 whole entry): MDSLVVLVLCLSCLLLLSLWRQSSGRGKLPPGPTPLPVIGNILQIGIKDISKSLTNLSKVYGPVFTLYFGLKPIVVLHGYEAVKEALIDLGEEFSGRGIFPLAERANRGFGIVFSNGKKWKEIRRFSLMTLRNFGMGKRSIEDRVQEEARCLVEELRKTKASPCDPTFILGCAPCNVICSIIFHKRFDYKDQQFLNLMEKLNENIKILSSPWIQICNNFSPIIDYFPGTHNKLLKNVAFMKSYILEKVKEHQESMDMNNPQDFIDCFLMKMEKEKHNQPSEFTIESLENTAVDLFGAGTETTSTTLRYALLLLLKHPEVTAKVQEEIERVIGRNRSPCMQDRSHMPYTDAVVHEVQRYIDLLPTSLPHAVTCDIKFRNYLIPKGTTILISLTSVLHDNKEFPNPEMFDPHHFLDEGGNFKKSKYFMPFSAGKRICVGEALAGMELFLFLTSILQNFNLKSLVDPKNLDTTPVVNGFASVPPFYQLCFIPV

[33] = AUC (0 to infinity) in CD-1 mouse at 5 mg/kg, po by LC/MS/MS analysis; format: ADME, organism-based; parameters: time infinity, dose 5 mg/kg, route oral; conditions: plasma; procedure, shortened: as §4
[34] = Oral bioavailability in CD rat at 5 mg/kg by LC/MS/MS analysis; format: ADME, organism-based; conditions: in vivo; procedure, shortened: as §4
Hepatocyte [35] = experiment: Drug metabolism in human hepatocytes assessed as oxidation of the terminal bicyclohexane substituent at 10 uM by LC/MS/MS analysis; format: ADME, cell-based
Hepatocyte [36] = experiment: Drug metabolism in rat hepatocytes assessed as oxidation of the terminal bicyclohexane substituent at 10 uM by LC/MS/MS analysis; format: ADME, cell-based

## O=C(c1nn2c(C(F)(F)F)cc(C3CC3)cc2c1Cl)N1CCN([C@H]2C[C@@H]3C[C@@H]3[C@@H]2O)C(=O)C1
[1]
  Vd: 0.7 L/kg
Cytochrome P450 2D6
  IC50: > 20 µM
[2]
  clearance: 3 mL/min/kg
Cytochrome P450 3A4
  IC50: > 20 µM
Hepatitis C virus [3]
  EC50: 0.6 nM
[4]
  half-life: 120 min
[5]
  fraction unbound at 4 h, 5 µM: 0.06
Liver microsome [6]
  Stability: Stable
Cytochrome P450 2C19
  IC50: > 20 µM
[7]
  bioavailability: > 100%
Hepatitis C virus [8]
  EC50: 5 nM
[9]
  fraction unbound at 4 h, 5 µM: 0.04
[10]
  AUC(0-inf): 25000 ng·h/mL
[11]
  AUC(0-inf): 3100 ng·h/mL
[12]
  clearance: 19 mL/min/kg
[13]
  fraction unbound at 4 h, 5 µM: 0.03
Hepatitis C virus [14]
  EC50: 38 nM
Liver microsome [15]
  Stability: Stable
[16]
  clearance: 25 mL/min/kg
[17]
  half-life: 240 min
[18]
  IC50: 8 nM
[19]
  chromatographic logD: 4.6
[20]
  AUC(0-inf): 25000 ng·h/mL
[21]
  bioavailability: 12%
[22]
  Vd: 0.6 L/kg
[23]
  half-life: 120 min
[24]
  Vd: 0.7 L/kg
[25]
  fraction unbound at 4 h, 5 µM: 0.07
[26]
  fraction unbound at 4 h, 5 µM: 0.09
Hepatitis C virus [27]
  EC50: 0.3 nM
[28]
  Vd: 2 L/kg
[29]
  bioavailability: 97%
[30]
  half-life: 24 min
[31]
  clearance: 6 mL/min/kg
[32]
  solubility: 310 µg/mL (≈ 642 µM)
Cytochrome P450 1A2
  IC50: > 20 µM
Cytochrome P450 2C9
  IC50: > 20 µM
[33]
  AUC(0-inf): 1000 ng·h/mL
[34]
  bioavailability: 92%

## O=C(c1nn2c(C(F)(F)F)cc(C3CC3)cc2c1Cl)N1CCN([C@@H]2C[C@H]3C[C@H]3C2)C(=O)C1
Hepatocyte [35]
  Stability: Unstable
Hepatitis C virus [3]
  EC50: 0.1 nM
Hepatitis C virus [8]
  EC50: 0.7 nM
Hepatocyte [36]
  Stability: Unstable
Hepatitis C virus [14]
  EC50: 2 nM
[16]
  clearance: 70 mL/min/kg
[18]
  IC50: 4 nM
[19]
  chromatographic logD: 6.4
Hepatitis C virus [27]
  EC50: 0.06 nM
